# Results taken from ChEMBL document CHEMBL4270616, “Asymmetrical meta-methoxylated diarylpentanoids: Rational design, synthesis and anti-cancer evaluation in-vitro” (Eur J Med Chem, 2018).
# How the values were obtained:
# HT-1080 = experiment: Cytotoxicity against human HT1080 cells after 72 hrs by MTT assay; assay type: functional, cell-based; details: HT-1080, 72 h
# Outline: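 Tumour lines kept in DMEM with 10% FBS and 1% penicillin/streptomycin at 37°C, 5% CO2. Seeded at 1500-5000 cells/well by doubling time and size, 24 h, then compound in DMSO-containing medium (final DMSO 0.1%) for 72 h. MTT (5 mg/mL) 4 h at 37°C, DMSO solubilisation, absorbance at 570 nm.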
# SW-620 [1] = experiment: Induction of apoptosis in human SW620 cells assessed as early apoptotic cells at 5 uM after 24 hrs by Annexin V-FITC/propidium iodide staining based flow cytometry (reference value: 2.35%); assay type: functional
# SW-620 [2] = experiment: Induction of apoptosis in human SW620 cells assessed as live cells at 10 uM after 24 hrs by Annexin V-FITC/propidium iodide staining based flow cytometry (reference value: 97.03%); assay type: functional
# SW-620 [3] = experiment: Induction of apoptosis in human SW620 cells assessed as live cells at 1.25 uM after 48 hrs by Annexin V-FITC/propidium iodide staining based flow cytometry (reference value: 96.26%); assay type: functional
# SW-620 [4] = experiment: Induction of apoptosis in human SW620 cells assessed as late apoptotic cells at 1.25 uM after 48 hrs by Annexin V-FITC/propidium iodide staining based flow cytometry (reference value: 0.2%); assay type: functional
# SW-620 [5] = experiment: Induction of apoptosis in human SW620 cells assessed as early apoptotic cells at 2.5 uM after 48 hrs by Annexin V-FITC/propidium iodide staining based flow cytometry (reference value: 2.75%); assay type: functional
# SW-620 [6] = experiment: Induction of apoptosis in human SW620 cells assessed as live cells at 5 uM after 48 hrs by Annexin V-FITC/propidium iodide staining based flow cytometry (reference value: 96.26%); assay type: functional
# SW-620 [7] = experiment: Induction of apoptosis in human SW620 cells assessed as early apoptotic cells at 10 uM after 48 hrs by Annexin V-FITC/propidium iodide staining based flow cytometry (reference value: 2.75%); assay type: functional
# SW-620 [8] = experiment: Induction of apoptosis in human SW620 cells assessed as live cells at 1.25 uM after 72 hrs by Annexin V-FITC/propidium iodide staining based flow cytometry (reference value: 97.34%); assay type: functional
# SW-620 [9] = experiment: Induction of apoptosis in human SW620 cells assessed as necrotic cells at 1.25 uM after 72 hrs by Annexin V-FITC/propidium iodide staining based flow cytometry (reference value: 0.27%); assay type: functional
# SW-620 [10] = experiment: Induction of ROS generation in human SW620 cells after 12 hrs by DCFDA staining based flow cytometry; assay type: functional, cell-based
# Outline: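 SW620 cells (2×10^5/well) adhered overnight and were loaded with 10 μM DCFDA in medium for 1 h, then washed twice with PBS. Compound exposure followed at several concentrations for 12 h, with untreated and hydrogen peroxide-treated controls. Harvested cells were resuspended in PBS and DCF fluorescence read by flow cytometry at ex 488/em 525 nm.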
SMILES,IC50 (HT-1080) [nM],Activity (SW-620 [1]) [%],Activity (SW-620 [2]) [%],Activity (SW-620 [3]) [%],Activity (SW-620 [4]) [%],Activity (SW-620 [5]) [%],Activity (SW-620 [6]) [%],Activity (SW-620 [7]) [%],Activity (SW-620 [8]) [%],Activity (SW-620 [9]) [%],Activity (SW-620 [10])
COc1ccc(/C=C2\CCC/C(=C\c3cccc(O)c3)C2=O)cc1OC,1700,23.28,50.73,94.54,0.92,4.43,36.63,9.84,92.34,0.63,Dose-dependent effect
COc1ccc(/C=C2\CCC/C(=C\c3cc(OC)c(OC)c(OC)c3)C2=O)cc1OC,1100,40.26,46.2,82.82,0.37,12.28,26.23,0.37,34.33,0.35,Dose-dependent effect
